Among the data in ChEMBL document CHEMBL1914416, “Discovery of pyridine-2-ones as novel class of multidrug resistance (MDR) modulators: first structure-activity relationships” (Bioorg Med Chem, 2011) are Ratio and Activity values, retold here.

Structures are written as SMILES.

Series [1] addresses T1, ATP-dependent translocase ABCB1 (Homo sapiens, UniProt P08183). The series is described as follows: Reversal of human MDR1-mediated rhodamine 123 uptake in mouse L5178Y cells assessed as fluorescence activity ratio at 1 µM by flow cytometry relative to non p-gp expressing parental cell line.
Series [2] addresses T1, ATP-dependent translocase ABCB1. Description: Reversal of human MDR1-mediated rhodamine 123 uptake in mouse L5178Y cells assessed as fluorescence activity ratio at 10 mM by flow cytometry relative to non p-gp expressing parental cell line. The class given is cell-based. Particulars: in the assay text read “10 µM” for “10 mM”. A digest of the protocol: (§1)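 Mouse T-lymphoma L5178Y parental and retrovirally transfected P-gp-expressing L5178Y mdr cells were grown in McCoy's 5A with 10% heat-inactivated horse serum and 2 mM L-glutamine; the mdr line was precultured with 60 ng/mL colchicine. Cells (2 × 10^6/mL, serum-free) were preincubated with inhibitor 10 min at rt, then given rhodamine 123 for 20 min at 37 °C. They were washed twice and resuspended in PBS. Uptake was read by flow cytometry (1 × 10^4 cells). FAR is the mdr/parental quotient, each corrected by inhibitor-free controls.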

For another series, the system named is L5178Y. Description: Cytotoxicity against mouse L5178Y cells at 20 umol by flow cytometric analysis. The class given is cell-based.
For series [3], the target named is T1, ATP-dependent translocase ABCB1. The series is described as follows: Reversal of human MDR1-mediated rhodamine 123 uptake in mouse L5178Y cells assessed as fluorescence activity ratio at 20 umol by flow cytometry relative to non p-gp expressing parental cell line. The class given is cell-based. A digest of the protocol: as §1

T1 sequence (P08183 whole entry): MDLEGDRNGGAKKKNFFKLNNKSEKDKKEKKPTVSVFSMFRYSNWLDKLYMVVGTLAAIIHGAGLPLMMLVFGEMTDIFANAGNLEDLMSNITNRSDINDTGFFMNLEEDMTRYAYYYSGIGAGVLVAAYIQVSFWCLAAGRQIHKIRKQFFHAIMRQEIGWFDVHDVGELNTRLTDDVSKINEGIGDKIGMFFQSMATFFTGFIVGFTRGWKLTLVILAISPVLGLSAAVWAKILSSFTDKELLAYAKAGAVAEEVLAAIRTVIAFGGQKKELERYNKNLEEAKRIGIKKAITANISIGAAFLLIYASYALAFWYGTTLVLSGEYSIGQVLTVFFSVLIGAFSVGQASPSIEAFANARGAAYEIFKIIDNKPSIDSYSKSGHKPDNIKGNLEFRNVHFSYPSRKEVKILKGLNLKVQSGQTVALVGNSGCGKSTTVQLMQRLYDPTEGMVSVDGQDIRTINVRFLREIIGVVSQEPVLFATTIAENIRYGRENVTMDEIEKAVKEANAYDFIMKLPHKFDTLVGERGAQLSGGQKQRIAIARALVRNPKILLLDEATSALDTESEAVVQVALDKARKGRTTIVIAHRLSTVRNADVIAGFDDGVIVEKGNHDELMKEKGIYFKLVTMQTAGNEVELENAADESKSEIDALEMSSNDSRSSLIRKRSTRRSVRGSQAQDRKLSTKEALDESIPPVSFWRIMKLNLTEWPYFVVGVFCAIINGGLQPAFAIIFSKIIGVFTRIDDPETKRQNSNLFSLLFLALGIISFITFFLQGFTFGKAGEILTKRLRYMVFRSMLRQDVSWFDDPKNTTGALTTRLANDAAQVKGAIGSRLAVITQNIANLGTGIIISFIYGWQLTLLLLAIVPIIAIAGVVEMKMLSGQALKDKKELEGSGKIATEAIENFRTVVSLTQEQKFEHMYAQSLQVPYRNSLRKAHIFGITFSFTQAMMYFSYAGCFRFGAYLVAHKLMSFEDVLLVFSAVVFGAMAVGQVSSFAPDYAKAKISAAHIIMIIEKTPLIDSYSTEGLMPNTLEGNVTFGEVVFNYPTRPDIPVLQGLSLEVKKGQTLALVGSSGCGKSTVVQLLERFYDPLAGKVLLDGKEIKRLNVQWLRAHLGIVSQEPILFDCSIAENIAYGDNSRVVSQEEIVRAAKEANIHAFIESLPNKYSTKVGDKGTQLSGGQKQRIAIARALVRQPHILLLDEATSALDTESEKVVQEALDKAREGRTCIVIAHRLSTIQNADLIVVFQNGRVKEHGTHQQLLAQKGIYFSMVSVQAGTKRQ

For `N#Cc1c(Cc2ccccc2)ccn(Cc2ccccc2)c1=O`, the results for the Ratio in series [1] and in series [2] were 1.06 and 1.63, respectively.
For `COC(=O)c1c(-c2ccccc2C)ccn(Cc2ccccc2)c1=O`, in that order: 1.1 and 1.51.
`COC(=O)c1c(Cc2ccccc2)ccn(Cc2ccccc2)c1=O`: the Ratio was found to be 1.09 in series [1] and 1.68 in series [2].
Consider `COc1ccc(-c2ccn(Cc3ccccc3)c(=O)c2C#N)cc1`, for which, in the series with L5178Y, the Activity result is listed as “Non-toxic”. In addition, the Ratio in series [1] stood at 1.05; in series [2], 1.35.
`N#Cc1c(-c2ccccc2)ccn(Cc2ccccc2)c1=O`: the Ratio in series [1] is recorded as 0.99; in series [2] it was 1.71.
Consider `COc1ccccc1-c1ccn(Cc2ccccc2)c(=O)c1C#N`, for which, in the series with L5178Y, the Activity entry is given as “Non-toxic”. Also, the Ratio stood at 1.29 in series [1], 3.3 in series [3] and 2.16 in series [2].
On to `Cc1ccccc1-c1ccn(Cc2ccccc2)c(=O)c1C#N`, for which the Ratio is on record as 1.05 in series [1] and 1.83 in series [2].
Consider `COC(=O)c1c(-c2ccc(C)cc2)ccn(Cc2ccccc2)c1=O`, for which the Ratio was determined as 0.94 in series [1] and 1.75 in series [2].
In the case of `Cc1ccc(-c2ccn(Cc3ccccc3)c(=O)c2C#N)cc1`, the Ratio in series [1] amounted to 0.98; in series [2], 1.56.
Taken in the same sequence, the figures for `COc1ccc(CCN(C)CCCC(C#N)(c2ccc(OC)c(OC)c2)C(C)C)cc1OC` (centres undefined) [VERAPAMIL] were 0.89 and 2.94.
As for `COC(=O)c1c(-c2ccc(OC)cc2)ccn(Cc2ccccc2)c1=O`, the Ratio stood at 0.94 in series [1] and 1.91 in series [2].
As to `COC(=O)c1c(-c2ccccc2)ccn(Cc2ccccc2)c1=O`, the Ratio is 1.06 in series [1] and 1.74 in series [2].
For `O=C(OCc1ccccc1)c1c(-c2ccccc2)ccn(Cc2ccccc2)c1=O`, in that order: 1.22 and 2.59.
